Columns and labels:
HCT-116 [1] = assay: Antiproliferative activity against human HCT116 cells after 72 hrs by tetrazolium dye assay; assay type: functional; conditions: HCT-116, 72 h
Outline: (§1)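 Tetrazolium dye proliferation assay over 72 h, with half-log serial dilutions from 30 µM down to 100 nM. GI50 was derived from the dose-response.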

HeLa [2] = assay: Selectivity ratio for induction of p21 promoter gene in human HeLa cells to induction of klf2 promoter gene in human A204 cells at 3 uM; assay type: functional
A204 [3] = assay: Induction of klf2 promoter gene in human A204 cells assessed as percent induction activity at 10 uM relative to SNDX-275; assay type: functional
HL-60 = assay: Antiproliferative activity against human HL60 cells after 72 hrs by tetrazolium dye assay; assay type: functional; conditions: HL-60, 72 h; outline: as §1
HeLa [4] = assay: Antiproliferative activity against human HeLa cells after 72 hrs by tetrazolium dye assay; assay type: functional; outline: as §1
HeLa [5] = assay: Selectivity ratio for induction of p21 promoter gene in human HeLa cells to induction of klf2 promoter gene in human A204 cells at 10 uM; assay type: functional
HepG2 = assay: Antiproliferative activity against human HepG2 cells after 72 hrs by tetrazolium dye assay; assay type: functional; conditions: HepG2, 72 h; outline: as §1
HeLa [6] = assay: Induction of p21 promoter gene in human HeLa cells assessed as percent induction activity at 3 uM relative to SNDX-275; assay type: functional
HCT-116 [7] = assay: Induction of apoptosis in human HCT116 cells after 48 hrs by annexin V/FACS analysis; assay type: functional, cell-based
Outline: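 HCT-116 cells exposed for 48 h to several concentrations or vehicle. Apoptosis was scored as percent annexin V-positive cells by FACS.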

Histone deacetylase 1 = Histone deacetylase 1 (Homo sapiens, UniProt Q13547); assay: Inhibition of HDAC1
Histone deacetylase 2 = Histone deacetylase 2 (Homo sapiens, UniProt Q92769); assay: Inhibition of HDAC2
HeLa [8] = assay: Induction of p21 promoter gene in human HeLa cells assessed as percent induction activity at 10 uM relative to SNDX-275; assay type: functional
U2OS = assay: Antiproliferative activity against human U2OS cells after 72 hrs by tetrazolium dye assay; assay type: functional; outline: as §1
HCT-116 [9] = assay: Induction of acetylated H4 level in human HCT116 cells after 24 hrs; assay type: functional, cell-based
Outline: (§2)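 HCT-116 cells treated for 24 h across a range of concentrations. Acetylated histone H4 and endogenous p21, or cell-cycle distribution, were assessed.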

HCT-116 [10] = assay: Cell cycle arrest in human HCT116 cells after 24 hrs; assay type: functional, cell-based; outline: as §2
A204 [11] = assay: Induction of klf2 promoter gene in human A204 cells assessed as percent induction activity at 3 uM relative to SNDX-275; assay type: functional
HCT-116 [12] = assay: Induction of endogenous p21 level in human HCT116 cells after 24 hrs; assay type: functional, cell-based; outline: as §2
Histone deacetylase 3 = Histone deacetylase 3 (Homo sapiens, UniProt O15379)
MCF7 = assay: Antiproliferative activity against human MCF7 cells after 72 hrs by tetrazolium dye assay; assay type: functional; conditions: MCF7, 72 h; outline: as §1
A204 [13] = assay: Antiproliferative activity against human A204 cells assessed as growth at 3 uM after 24 hrs; assay type: functional; conditions: A204, 24 h, read-out: Activity
Outline: (§3)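 HeLa and A204 cells exposed to test agents at 3 or 10 µM for 24 h. Growth is expressed as percent of vehicle-treated control cells.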

HeLa [14] = assay: Antiproliferative activity against human HeLa cells assessed as growth at 10 uM after 24 hrs; assay type: functional; conditions: read-out: Activity; outline: as §3
A204 [15] = assay: Antiproliferative activity against human A204 cells assessed as growth at 10 uM after 24 hrs; assay type: functional; conditions: A204, 24 h, read-out: Activity; outline: as §3
HeLa [16] = assay: Antiproliferative activity against human HeLa cells assessed as growth at 3 uM after 24 hrs; assay type: functional; conditions: read-out: Activity; outline: as §3

Histone deacetylase 2, sequence (Q92769 whole entry): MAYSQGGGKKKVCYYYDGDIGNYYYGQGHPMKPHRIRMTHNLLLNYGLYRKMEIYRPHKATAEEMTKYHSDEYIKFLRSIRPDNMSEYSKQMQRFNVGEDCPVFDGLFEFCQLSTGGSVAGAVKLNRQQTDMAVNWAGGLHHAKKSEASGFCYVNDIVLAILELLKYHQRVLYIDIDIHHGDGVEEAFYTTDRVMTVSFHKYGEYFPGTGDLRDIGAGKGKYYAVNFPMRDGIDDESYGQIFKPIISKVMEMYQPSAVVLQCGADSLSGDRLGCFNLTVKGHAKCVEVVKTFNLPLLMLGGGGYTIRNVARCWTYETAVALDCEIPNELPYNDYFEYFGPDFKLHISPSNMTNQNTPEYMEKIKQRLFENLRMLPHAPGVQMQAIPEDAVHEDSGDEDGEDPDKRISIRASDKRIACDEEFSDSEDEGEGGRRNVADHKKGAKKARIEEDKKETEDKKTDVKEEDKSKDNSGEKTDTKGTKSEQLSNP
Histone deacetylase 3, sequence (O15379 whole entry): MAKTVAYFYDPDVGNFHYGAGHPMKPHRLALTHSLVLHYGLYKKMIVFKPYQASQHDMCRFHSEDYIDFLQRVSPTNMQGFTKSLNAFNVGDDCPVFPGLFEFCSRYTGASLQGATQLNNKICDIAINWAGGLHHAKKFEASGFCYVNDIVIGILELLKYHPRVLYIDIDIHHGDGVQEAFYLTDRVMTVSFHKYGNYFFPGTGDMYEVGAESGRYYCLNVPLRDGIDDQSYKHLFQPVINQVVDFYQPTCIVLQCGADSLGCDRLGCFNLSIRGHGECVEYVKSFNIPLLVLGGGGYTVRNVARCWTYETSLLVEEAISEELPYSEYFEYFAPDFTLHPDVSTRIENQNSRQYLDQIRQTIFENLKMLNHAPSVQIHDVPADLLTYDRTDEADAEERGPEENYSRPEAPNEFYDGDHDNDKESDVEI
Histone deacetylase 1, sequence (Q13547 whole entry): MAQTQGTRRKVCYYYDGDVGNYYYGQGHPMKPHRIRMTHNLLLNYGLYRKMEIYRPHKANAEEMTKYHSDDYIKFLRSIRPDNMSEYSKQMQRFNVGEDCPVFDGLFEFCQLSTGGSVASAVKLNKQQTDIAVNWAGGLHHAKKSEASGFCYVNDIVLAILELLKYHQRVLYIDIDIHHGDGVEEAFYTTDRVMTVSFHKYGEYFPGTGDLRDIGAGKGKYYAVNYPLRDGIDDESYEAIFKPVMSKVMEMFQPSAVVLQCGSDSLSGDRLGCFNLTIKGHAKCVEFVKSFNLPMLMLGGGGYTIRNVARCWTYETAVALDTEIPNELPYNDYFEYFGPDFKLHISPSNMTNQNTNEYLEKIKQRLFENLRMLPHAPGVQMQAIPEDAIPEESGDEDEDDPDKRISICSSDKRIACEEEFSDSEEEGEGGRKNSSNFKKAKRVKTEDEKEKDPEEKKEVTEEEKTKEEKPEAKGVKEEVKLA

Compound	Activity (HeLa [2])	Activity (A204 [3])	Activity (HeLa [5])	Activity (HeLa [6])	Activity (HeLa [8])	Activity (A204 [11])	other results
Nc1ccccc1NC(=O)/C=C/c1ccc(C(NCCN2CCOCC2)C(=O)Nc2ccc(C(F)(F)F)cc2)cc1 (configuration not stated)	1.4	38%	3.1	86%	116%	64%	GI50 (HCT-116 [1]): 1000 nM; GI50 (HL-60): 400 nM; GI50 (HeLa [4]): 2200 nM; GI50 (HepG2): 1700 nM; Activity (HCT-116 [7]): Dose-dependent effect; IC50 (Histone deacetylase 1): 60 nM; IC50 (Histone deacetylase 2): 290 nM; GI50 (U2OS): 1000 nM; Activity (HCT-116 [9]): Dose-dependent effect; Activity (HCT-116 [10]): Dose-dependent effect; Activity (HCT-116 [12]): Dose-dependent effect; IC50 (Histone deacetylase 3): 460 nM; GI50 (MCF7): 1900 nM
Nc1ccccc1NC(=O)/C=C/c1ccc(C(C(=O)Nc2ccc(C(F)(F)F)cc2)N2CCCC2)cc1 (configuration not stated)	1.4	69%	1.3	85%	89%	62%	–
Nc1ccccc1NC(=O)/C=C/c1ccc(C(C(=O)Nc2ccc(C3CC3)cc2)N2CCCC2)cc1 (configuration not stated)	1.7	98%	1.5	100%	148%	58%	–
CC(C)c1ccc(-c2ccc(NC(=O)C(NCCN3CCCCC3)c3ccc(/C=C/C(=O)Nc4ccccc4N)cc3)cc2)cc1 (configuration not stated)	1.8	63%	2.1	77%	130%	42%	–
Nc1ccccc1NC(=O)/C=C/c1ccc(C(NCCC2CCOCC2)C(=O)Nc2ccc(C(F)(F)F)cc2)cc1 (configuration not stated)	1	58%	1.1	53%	64%	55%	IC50 (Histone deacetylase 1): 200 nM; IC50 (Histone deacetylase 2): 800 nM; IC50 (Histone deacetylase 3): 1000 nM
Nc1ccccc1NC(=O)/C=C/c1ccc(C(NCCN2CCCCC2)C(=O)Nc2ccc(-c3ccc(C4CC4)cc3)cc2)cc1 (configuration not stated)	2.2	90%	2.1	143%	187%	65%	growth at 3 µM (A204 [13]): 93%; growth at 10 µM (HeLa [14]): 81%; IC50 (Histone deacetylase 1): 50 nM; IC50 (Histone deacetylase 2): 240 nM; growth at 10 µM (A204 [15]): 89%; IC50 (Histone deacetylase 3): 360 nM; growth at 3 µM (HeLa [16]): 103%
Nc1ccccc1NC(=O)/C=C/c1ccc(C(NCCN2CCCCC2)C(=O)Nc2ccc(C(F)(F)F)cc2)cc1 (configuration not stated)	2.4	85%	0.9	163%	77%	69%	–
CC(CNC(C(=O)Nc1ccc(OC(F)(F)F)cc1)c1ccc(/C=C/C(=O)Nc2ccccc2N)cc1)N1CCOCC1 (configuration not stated)	2.2	44%	2.4	160%	104%	72%	growth at 3 µM (A204 [13]): 97%; growth at 10 µM (HeLa [14]): 83%; growth at 10 µM (A204 [15]): 93%; growth at 3 µM (HeLa [16]): 107%
CN(CCN1CCOCC1)C(C(=O)Nc1ccc(OC(F)(F)F)cc1)c1ccc(/C=C/C(=O)Nc2ccccc2N)cc1 (configuration not stated)	1.6	71%	1.5	61%	109%	39%	–
Nc1ccccc1NC(=O)/C=C/c1ccc(C(NCCCN2CCOCC2)C(=O)Nc2ccc(C(F)(F)F)cc2)cc1 (configuration not stated)	1.9	79%	1.7	139%	130%	73%	–
CN(C)CCNC(C(=O)Nc1ccc(C(F)(F)F)cc1)c1ccc(/C=C/C(=O)Nc2ccccc2N)cc1 (configuration not stated)	2	93%	1.4	138%	134%	69%	–
Nc1ccccc1NC(=O)/C=C/c1ccc(C(NCCCN2CCOCC2)C(=O)Nc2ccc(OC(F)(F)F)cc2)cc1 (configuration not stated)	2.2	58%	2.5	83%	144%	38%	–
CN(C)C(C(=O)Nc1ccc(C(F)(F)F)cc1)c1ccc(/C=C/C(=O)Nc2ccccc2N)cc1 (configuration not stated)	0.5	33%	1.3	24%	43%	45%	–
Nc1ccccc1NC(=O)/C=C/c1ccc(C(NCCN2CCSCC2)C(=O)Nc2ccc(C(F)(F)F)cc2)cc1 (configuration not stated)	0.9	63%	1.5	71%	95%	77%	–
N#Cc1ccc(-c2ccc(NC(=O)C(NCCN3CCCCC3)c3ccc(/C=C/C(=O)Nc4ccccc4N)cc3)cc2)cc1 (configuration not stated)	1.8	92%	1.7	128%	157%	72%	–
CN(CCN1CCOCC1)C(C(=O)Nc1ccc(C(F)(F)F)cc1)c1ccc(/C=C/C(=O)Nc2ccccc2N)cc1 (configuration not stated)	1	82%	1.5	72%	121%	70%	–
Nc1ccccc1NC(=O)/C=C/c1ccc(C(NCc2ccco2)C(=O)Nc2ccc(C(F)(F)F)cc2)cc1 (configuration not stated)	0.6	21%	1.7	19%	36%	30%	–
Nc1ccccc1NC(=O)/C=C/c1ccc(C(NCCCN2CCOCC2)C(=O)Nc2ccc(C3CC3)cc2)cc1 (configuration not stated)	1.7	95%	1.9	117%	178%	70%	–
Nc1ccccc1NC(=O)/C=C/c1ccc(C(NCCN2CCCCC2)C(=O)Nc2ccc(-c3ccc(C(F)(F)F)cc3F)cc2)cc1 (configuration not stated)	1.7	84%	1.8	110%	153%	65%	–
Nc1ccccc1NC(=O)/C=C/c1ccc(C(N)C(=O)Nc2ccc(C(F)(F)F)cc2)cc1 (configuration not stated)	1	40%	1.8	31%	73%	32%	–
Nc1ccccc1NC(=O)/C=C/c1ccc(C(NCCC2(O)CCOCC2)C(=O)Nc2ccc(C(F)(F)F)cc2)cc1 (configuration not stated)	0.9	68%	1.4	55%	96%	64%	–
CC(CNC(C(=O)Nc1ccc(-c2ccc(C3CC3)cc2)cc1)c1ccc(/C=C/C(=O)Nc2ccccc2N)cc1)N1CCOCC1 (configuration not stated)	2.2	98%	2	161%	196%	75%	–
Nc1ccccc1NC(=O)/C=C/c1ccc(C(NCCN2CCCCC2)C(=O)Nc2ccc(OC(F)(F)F)cc2)cc1 (configuration not stated)	2.9	40%	3.4	112%	136%	39%	growth at 3 µM (A204 [13]): 95%; growth at 10 µM (HeLa [14]): 61%; growth at 10 µM (A204 [15]): 88%; growth at 3 µM (HeLa [16]): 105%
Nc1ccccc1NC(=O)/C=C/c1ccc(C(NCCN2CCCCC2)C(=O)Nc2ccc(-c3ccc(C(F)(F)F)c(F)c3)cc2)cc1 (configuration not stated)	2.4	54%	1.7	77%	92%	32%	–
COCCNC(C(=O)Nc1ccc(C(F)(F)F)cc1)c1ccc(/C=C/C(=O)Nc2ccccc2N)cc1 (configuration not stated)	0.8	56%	1.1	36%	64%	45%	–
CN(C)CCNC(C(=O)Nc1ccc(OC(F)(F)F)cc1)c1ccc(/C=C/C(=O)Nc2ccccc2N)cc1 (configuration not stated)	1.8	74%	2.5	152%	182%	85%	–
Nc1ccccc1NC(=O)/C=C/c1ccc(C(NCCN2C[C@@H]3C[C@H]2CO3)C(=O)Nc2ccc(OC(F)(F)F)cc2)cc1 (some centres not stated)	2.6	63%	2.4	98%	152%	39%	growth at 3 µM (A204 [13]): 97%; growth at 10 µM (HeLa [14]): 82%; growth at 10 µM (A204 [15]): 90%; growth at 3 µM (HeLa [16]): 103%

Reference: ChEMBL document CHEMBL1641604, “Application of p21 and klf2 reporter gene assays to identify selective histone deacetylase inhibitors for cancer therapy” (Bioorg Med Chem Lett, 2011)
